Measured values taken from ChEMBL document CHEMBL4725261, “Design, synthesis and evaluation of carbamate-linked uridyl-based inhibitors of human ST6Gal I” (Bioorg Med Chem, 2020).

Key:
[1] = biological target: T1, Beta-galactoside alpha-2,6-sialyltransferase 1 (Rattus norvegicus, UniProt P13721); test: Inhibition of rat liver ST6Gal-1 using […] measured up to 20 mins by HPLC analysis
T1 sequence (P13721 whole entry): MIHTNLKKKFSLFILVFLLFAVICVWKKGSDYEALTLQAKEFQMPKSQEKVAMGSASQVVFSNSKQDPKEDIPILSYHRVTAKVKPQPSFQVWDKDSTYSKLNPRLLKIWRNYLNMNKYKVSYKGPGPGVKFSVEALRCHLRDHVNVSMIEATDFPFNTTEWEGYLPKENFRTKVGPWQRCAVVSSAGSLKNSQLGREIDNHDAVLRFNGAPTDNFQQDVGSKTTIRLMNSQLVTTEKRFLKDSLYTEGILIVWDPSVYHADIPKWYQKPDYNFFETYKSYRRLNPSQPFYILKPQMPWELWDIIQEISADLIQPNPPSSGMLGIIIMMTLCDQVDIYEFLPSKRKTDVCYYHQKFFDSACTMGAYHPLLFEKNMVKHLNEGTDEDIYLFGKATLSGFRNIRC

[2] = biological target: T1, Beta-galactoside alpha-2,6-sialyltransferase 1; test: Inhibition of rat liver ST6Gal-1 by HPLC-based assay
[3] = biological target: T2, Beta-galactoside alpha-2,6-sialyltransferase 1 (Homo sapiens, UniProt P15907); test: Displacement of fluorescent probe from human ST6Gal-1 by fluorescence polarization assay
T2 sequence (P15907 whole entry): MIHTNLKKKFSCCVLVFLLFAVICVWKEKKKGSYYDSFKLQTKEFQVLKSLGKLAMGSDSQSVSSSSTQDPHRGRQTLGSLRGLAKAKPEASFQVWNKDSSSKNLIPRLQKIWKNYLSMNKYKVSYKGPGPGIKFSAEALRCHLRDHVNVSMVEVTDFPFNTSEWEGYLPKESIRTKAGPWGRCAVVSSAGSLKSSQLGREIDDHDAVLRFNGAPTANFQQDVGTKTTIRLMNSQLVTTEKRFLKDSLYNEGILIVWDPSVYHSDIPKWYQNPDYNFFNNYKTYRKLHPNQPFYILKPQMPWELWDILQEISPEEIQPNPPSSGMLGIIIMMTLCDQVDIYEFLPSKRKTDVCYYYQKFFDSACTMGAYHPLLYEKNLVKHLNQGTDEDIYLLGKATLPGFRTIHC

MIA PaCa-2 = test: Cytotoxicity against human MIA PaCa-2 cells assessed as reduction in cell viability at 200 uM after 24 to 48 hrs by MTS assay; format: cell-based; conditions: mia paca-2, 200 µM, time 24-48 hrs
[4] = biological target: T2, Beta-galactoside alpha-2,6-sialyltransferase 1; test: Inhibition of recombinant human N-terminal 6His-tagged ST6Gal-1 (Glu44 to Cys406 residues)
Summary of the method: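 Recombinant human ST6Gal I activity was measured in a luminescence microplate assay, and inhibition was expressed as Ki.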

Compound	Activity (MIA PaCa-2)	Ki [4] [µM]	further results
Nc1ccn([C@@H]2O[C@H](COP(=O)(O)O[C@@H](c3cccc(Oc4ccccc4)c3)P(=O)(O)O)[C@@H](O)[C@H]2O)c(=O)n1	–	–	Ki [1]: 0.07 µM
CC(=O)N[C@H]1[C@@H](Oc2ccccc2)OC([C@@H](OP(=O)(O)OC[C@H]2O[C@@H](n3ccc(N)nc3=O)[C@H](O)[C@@H]2O)P(=O)(O)O)=C[C@@H]1O	–	–	Ki [2]: 0.029 µM
Nc1ccn([C@@H]2O[C@H](COP(=O)(O)O[C@@H](c3cccc(NC(=O)c4ccc(C(=O)O)c(-c5c6ccc(=O)cc-6oc6cc(O)ccc56)c4)c3)P(=O)(O)O)[C@@H](O)[C@H]2O)c(=O)n1	–	–	Kd [3]: 0.022 µM
Nc1ccn([C@@H]2O[C@H](COP(=O)(O)O[C@H](c3cccc(NC(=O)c4ccc(C(=O)O)c(-c5c6ccc(=O)cc-6oc6cc(O)ccc56)c4)c3)P(=O)(O)O)[C@@H](O)[C@H]2O)c(=O)n1	–	–	Kd [3]: 0.009 µM
O=C(NC[C@H]1O[C@@H](n2ccc(=O)[nH]c2=O)[C@H](O)[C@@H]1O)OC(c1cccc(Oc2ccccc2)c1)P(=O)([O-])[O-].[Na+].[Na+] (stereo in doubt; 28a-(s))	Non-Toxic	–	–
O=C(NC[C@H]1O[C@@H](n2ccc(=O)[nH]c2=O)[C@H](O)[C@@H]1O)OC(c1ccc(F)c(Oc2ccccc2)c1)P(=O)([O-])[O-].[Na+].[Na+] (stereo in doubt; 28b-(s))	Non-Toxic	–	–
O=C(NC[C@H]1O[C@@H](n2ccc(=O)[nH]c2=O)[C@H](O)[C@@H]1O)OC(c1ccc(F)cc1)P(=O)(O)O (stereo in doubt; 28c-(l))	–	1.1	–
O=C(NC[C@H]1O[C@@H](n2ccc(=O)[nH]c2=O)[C@H](O)[C@@H]1O)OC(c1ccc(F)cc1)P(=O)([O-])[O-].[Na+].[Na+] (stereo in doubt; 28c-(s))	Non-Toxic	306	–
O=C(NC[C@H]1O[C@@H](n2ccc(=O)[nH]c2=O)[C@H](O)[C@@H]1O)OC(c1cccc(F)c1)P(=O)([O-])[O-].[Na+].[Na+] (stereo in doubt; 28d-(s))	Non-Toxic	19.2	–
CCCOc1cccc(C(OC(=O)NC[C@H]2O[C@@H](n3ccc(=O)[nH]c3=O)[C@H](O)[C@@H]2O)P(=O)(O)O)c1 (stereo in doubt; 28e-(l))	–	20.3	–
CCCOc1cccc(C(OC(=O)NC[C@H]2O[C@@H](n3ccc(=O)[nH]c3=O)[C@H](O)[C@@H]2O)P(=O)([O-])[O-])c1.[Na+].[Na+] (stereo in doubt; 28e-(s))	Non-Toxic	–	–
COc1cccc(C(OC(=O)NC[C@H]2O[C@@H](n3ccc(=O)[nH]c3=O)[C@H](O)[C@@H]2O)P(=O)([O-])[O-])c1.[Na+].[Na+] (stereo in doubt; 28f-(s))	Non-Toxic	–	–
COc1ccc(C(OC(=O)NC[C@H]2O[C@@H](n3ccc(=O)[nH]c3=O)[C@H](O)[C@@H]2O)P(=O)([O-])[O-])cc1.[Na+].[Na+] (stereo in doubt; 28g-(s))	Non-Toxic	–	–
COc1ccc(C(OC(=O)NC[C@H]2O[C@@H](n3ccc(=O)[nH]c3=O)[C@H](O)[C@@H]2O)P(=O)([O-])[O-])cc1OC1CCCC1.[Na+].[Na+] (stereo in doubt; 28h-(s))	Non-Toxic	–	–
O=C(NC[C@H]1O[C@@H](n2ccc(=O)[nH]c2=O)[C@H](O)[C@@H]1O)OC(c1ccc(OC2CCCC2)cc1)P(=O)(O)O (stereo in doubt; 28i-(l))	–	11.5	–
O=C(NC[C@H]1O[C@@H](n2ccc(=O)[nH]c2=O)[C@H](O)[C@@H]1O)OC(c1ccc(OC2CCCC2)cc1)P(=O)([O-])[O-].[Na+].[Na+] (stereo in doubt; 28i-(s))	Non-Toxic	55.5	–
O=C(NC[C@H]1O[C@@H](n2ccc(=O)[nH]c2=O)[C@H](O)[C@@H]1O)OC(c1ccccc1)P(=O)([O-])[O-].[Na+].[Na+] (stereo in doubt; 28j-(s))	Non-Toxic	–	–
O=C(NC[C@H]1O[C@@H](n2ccc(=O)[nH]c2=O)[C@H](O)[C@@H]1O)OC(c1cc2ccccc2s1)P(=O)([O-])[O-].[Na+].[Na+] (stereo in doubt; 28k-(s))	Non-Toxic	8.5	–
O=C(NC[C@H]1O[C@@H](n2ccc(=O)[nH]c2=O)[C@H](O)[C@@H]1O)OC(c1csc2ccccc12)P(=O)([O-])[O-].[Na+].[Na+] (stereo in doubt; 28l-(s))	Non-Toxic	–	–
Nc1ccn([C@@H]2O[C@H](CNC(=O)OC(c3cccc(Oc4ccccc4)c3)P(=O)([O-])[O-])[C@@H](O)[C@H]2O)c(=O)n1.[Na+].[Na+] (stereo in doubt; 30-(s))	Non-Toxic	–	–
